Reference: ChEMBL document CHEMBL4339209, “Chemical modifications of imidazole-containing alkoxyamines increase C-ON bond homolysis rate: Effects on their cytotoxic properties in glioblastoma cells” (Bioorg Med Chem, 2019)
Calls of active or inactive are those of the source. No cut-off for these calls is given here.

Experiments:
[1] = Half life in H2O/MeOH buffered with Na2CO3/NaHCO3 at pH 10.3 in presence of alkyl radical scavenger TEMPOR by 31P[1H]-NMR analysis; assay type: physicochemical; conditions: for half-life: H2O/MeOH buffered with Na2CO3/NaHCO3, pH 10.3
[2] = tested on: U-87 MG; test: Cytotoxicity against human U87MG cells assessed as reduction in cell survival measured after 72 hrs by MTT assay; assay type: functional, cell-based, U-87MG ATCC; conditions: for Activity: U-87MG ATCC
Method in brief: (§1)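 MTT viability on 2D cultures, U87-MG in DMEM and U251-MG in EMEM with […], both with 10% FBS and Pen Strep. 5000 cells seeded, then 72 h exposure to 500, 250, 100, 50, 25, 10 and 5 μM (DMSO at most […]). MTT 0.5 mg/mL for 1 h, formazan in DMSO read at 550 nm. Survival as % of control. IC50 determined graphically. At least triplicate.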

[3] = Stability in H2O/MeOH buffered with HEPES/NaCl at pH 7.4 assessed as temperature; assay type: physicochemical; conditions: buffer
[4] = Stability in H2O/MeOH buffered with Na2CO3/NaHCO3 at pH 10.3 assessed as temperature; assay type: physicochemical; conditions: buffer
[5] = Stability in H2O/MeOH buffered with HCl/KCl at pH 2.2 assessed as temperature; assay type: physicochemical; conditions: buffer
[6] = Half life in H2O/MeOH buffered with HEPES/NaCl at pH 7.4 in presence of alkyl radical scavenger TEMPOR by 31P[1H]-NMR analysis; assay type: physicochemical; conditions: for half-life: H2O/MeOH buffered with HEPES/NaCl
[7] = n-octanol/phosphate buffered saline partition coefficient, log D of the compound at pH 7.4 by shake-flask method; assay type: physicochemical; conditions: n-octanol/phosphate buffered saline, read-out: logD
Method in brief: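 Shake-flask partition between pre-saturated n-octanol and PBS at pH 7.4. The aqueous phase was quantified by RP-HPLC on a 4.6 × 50 mm column, eluting with CH3CN/H2O (each with 0.1% TFA) from 10:90 to 100:0 over 10 min.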

[8] = Dissociation constant, pKa of the compound in 1:1 v/v D2O/CD3OD by 1H-NMR spectrometric method; assay type: physicochemical; conditions: 1:1 v/v D2O/CD3OD; read-out: pKa
Method in brief: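 Samples in D2O/CD3OD (1:1 v/v) were adjusted with DCl/NaOD to a series of pH* values, read on a meter calibrated with non-deuterated standards, and 1H-NMR was recorded at 400 MHz. Imidazole proton chemical shifts were plotted against pH* and fitted sigmoidally. The pKa* was converted by pH = 0.929 pH* + 0.42.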

[9] = Half life in H2O/MeOH buffered with HCl/KCl at pH 2.2 in presence of alkyl radical scavenger TEMPOR by 31P[1H]-NMR analysis; assay type: physicochemical; conditions: for half-life: H2O/MeOH buffered with HCl/KCl
[10] = tested on: U-251; test: Cytotoxicity against human U251MG cells assessed as reduction in cell survival at IC50 measured after 72 hrs in presence of alkyl radical scavenger troxerutin by MTT assay; assay type: functional, cell-based
Method in brief: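 U251-MG cells in EMEM (10% FBS, Pen Strep, […]) were exposed for 72 h to alkoxyamine together with an equal concentration of the alkyl radical scavenger troxerutin. Survival was read by MTT (0.5 mg/mL, 1 h, OD 550 nm) as % of control, and compared with alkoxyamine alone. At least triplicate.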

[11] = Drug homolysis in DMSO/TsOH assessed as activation energy in presence of alkyl radical scavenger TEMPOR by 31P[1H]-NMR analysis
[12] = Drug homolysis in DMSO assessed as activation energy in presence of alkyl radical scavenger TEMPOR by 31P[1H]-NMR analysis
[13] = Drug homolysis in DMSO assessed as rate constant by measuring nitroxide level in presence of alkyl radical scavenger TEMPOR by 31P[1H]-NMR analysis
[14] = tested on: U-251; test: Cytotoxicity against human U251MG cells assessed as reduction in cell survival measured after 72 hrs by MTT assay; assay type: functional, cell-based; method in brief: as §1
[15] = Drug homolysis in DMSO/TsOH assessed as rate constant by measuring nitroxide level in presence of alkyl radical scavenger TEMPOR by 31P[1H]-NMR analysis
[16] = Stability in DMSO assessed as temperature; assay type: physicochemical
[17] = Stability in DMSO/TsOH assessed as temperature; assay type: physicochemical

Compound | half-life [1] [h] | IC50 [2] [µM] | T [3] [°C] | T [4] [°C] | T [5] [°C] | half-life [6] [h] | logD [7] | pKa [8] | half-life [9] [h] | other results
CCOP(=O)(OCC)C(N(OC(C)c1ncc[nH]1)C(C)(C)C)C(C)(C)C (stereo in doubt; form 2) | 240 | 25 to 380 | 70 | 80 | 60 | 60 | 3.6 | 6.09 | 4 | –
CCOP(=O)(OCC)C(N(OC(C)c1nccn1C)C(C)(C)C)C(C)(C)C (stereo in doubt; form 1) | – | 25 to 380 | 70 | 80 | 60 | – | 3.4 | 6.28 | 2.4 | t1/2 ([1]; buffer, pH 10.3): 130 h; t1/2 ([6]; buffer): 31 h
CCOP(=O)(OCC)C(N(OC(C)n1ccnc1)C(C)(C)C)C(C)(C)C (stereo in doubt; form 1) [listing 1 of 2 here] | – | – | – | – | – | – | – | – | – | Activity [10]: Active; Activity [2]: Dose-dependent effect; Ea [11]: 34.1 kcal/mol; Ea [12]: 35.6 kcal/mol; Kdiss [13]: 2.69 ×10⁻⁴ /s; Activity [14]: Dose-dependent effect; Kdiss [15]: 1.44 ×10⁻³ /s
CCOP(=O)(OCC)C(N(OC(C)c1c[nH]cn1)C(C)(C)C)C(C)(C)C (stereo in doubt; form 1) | 408 | 25 to 380 | 80 | 80 | 80 | 288 | 3.7 | 6.11 | 103 | –
CCOP(=O)(OCC)C(N(OC(C)n1ccnc1)C(C)(C)C)C(C)(C)C (stereo in doubt; form 2) | – | – | – | – | – | – | – | – | – | Activity [10]: Active; Activity [2]: Dose-dependent effect; Ea [11]: 33.7 kcal/mol; Ea [12]: 34.6 kcal/mol; Kdiss [13]: 8.02 ×10⁻⁴ /s; Activity [14]: Dose-dependent effect; Kdiss [15]: 2.45 ×10⁻³ /s
CCOP(=O)(OCC)C(N(OC(C)n1ccnc1)C(C)(C)C)C(C)(C)C (stereo in doubt; form 1) [listing 2 of 2 here] | – | 25 to 380 | – | – | – | – | 3.4 | 5.62 | – | T [16]: 160 °C; T [17]: 160 °C
CCOP(=O)(OCC)C(N(OC(C)c1cn(C)cn1)C(C)(C)C)C(C)(C)C (stereo in doubt; form 1) | 1560 | 25 to 380 | 80 | 80 | 80 | 792 | 3.5 | 6.76 | – | t1/2 ([9]; buffer): 65 h
